Activity calls are given as the source filed them. The rule behind the calls is not given here.
Experiments:
HeLa = assay: Antiproliferative activity against human HeLa cells after 48 hrs by MTT assay relative to control; type: functional, cell-based
Summary of the method: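 HeLa cells exposed to compounds for 48 h; viability read as mitochondrial dehydrogenase activity by MTT reduction; IC50 values derived.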

Jurkat [1] = assay: Cell cycle arrest in Jurkat cells assessed as accumulation at G2/M phase at 5 uM after 15 hrs relative to control; type: functional, Homo sapiens
Summary of the method: (§1)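 Jurkat cells treated 15 h (test agents 5 μM, colchicine 25 μM, DMSO vehicle control); DNA stained with Vybrant Orange and analysed by flow cytometry; percent of cells in G0/G1, S and G2/M given as mean ± SD.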

Jurkat [2] = assay: Cell cycle arrest in Jurkat cells assessed as accumulation at G0/G1 phase at 5 uM after 15 hrs relative to control; type: functional, Homo sapiens; summary of the method: as §1
Jurkat [3] = assay: Cell cycle arrest in Jurkat cells assessed as accumulation at S phase at 5 uM after 15 hrs relative to control; type: functional, Homo sapiens; summary of the method: as §1
Jurkat [4] = assay: Induction of apoptosis in Jurkat cells at 5 uM after 36 hrs by flow cytometry; type: functional, Homo sapiens
Summary of the method: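 Jurkat cells incubated 36 h with agents at 5 μM (DMSO control); apoptosis scored by flow cytometry after annexin-V/propidium iodide staining; two experiments.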

Jurkat [5] = assay: Cell cycle arrest in Jurkat cells assessed as accumulation at G2/M phase at 25 uM after 15 hrs relative to control; type: functional, Homo sapiens; summary of the method: as §1
Jurkat [6] = assay: Cell cycle arrest in Jurkat cells assessed as accumulation at G0/G1 phase at 25 uM after 15 hrs relative to control; type: functional, Homo sapiens; summary of the method: as §1
Jurkat [7] = assay: Cell cycle arrest in Jurkat cells assessed as accumulation at S phase at 25 uM after 15 hrs relative to control; type: functional, Homo sapiens; summary of the method: as §1

Row | IC50 (HeLa) [µM] | Structure (SMILES) | Activity (Jurkat [4]) [%] | also measured
1 | > 100 | Cc1cc2c(c(=O)o1)C(c1cccc(Br)c1)C(C#N)=C(N)O2 (stereo not drawn) |  | 
2 | 0.58 | COc1cc(C2C(C#N)=C(N)Oc3cc(C)n(C)c(=O)c32)cc(Br)c1OC (stereo not drawn) | 50 | Activity (Jurkat [1]): 68.5%; Activity (Jurkat [2]): 12%; Activity (Jurkat [3]): 19%
3 | 1.08 | CCOc1c(Br)cc(C2C(C#N)=C(N)Oc3cc(C)n(C)c(=O)c32)cc1OC (stereo not drawn) | 50 | 
4 | 22.7 | COc1ccc(CCn2c(C)cc3c(c2=O)C(c2cc(OC)c(OC)c(OC)c2)C(C#N)=C(N)O3)cc1OC (stereo not drawn) |  | Activity (Jurkat [4]; Homo sapiens): inactive
5 | 0.33 | Cc1cc2c(c(=O)n1C)C(c1ccc(N(C)C)c(Br)c1)C(C#N)=C(N)O2 (stereo not drawn) | 50 | Activity (Jurkat [1]): 67.5%; Activity (Jurkat [2]): 14.4%; Activity (Jurkat [3]): 18.1%
6 | 2.67 | COc1cc(C2C(C#N)=C(N)Oc3cc(C)n(C)c(=O)c32)cc(Br)c1O (stereo not drawn) | 50 | 
7 | 6.33 | Cc1cc2c(c(=O)n1C)C(c1ccc(F)c(Br)c1)C(C#N)=C(N)O2 (stereo not drawn) | 50 | 
8 | 6.5 | Cc1cc2c(c(=O)n1C)C(c1cccc(Br)c1)C(C#N)=C(N)O2 (stereo not drawn) | 50 | 
9 | > 100 | Cc1cc2c(c(=O)n1C)C(c1ccc(C(C)C)cc1)C(C#N)=C(N)O2 (stereo not drawn) |  | Activity (Jurkat [4]; Homo sapiens): inactive
10 | 43.3 | COc1cc(C2C(C#N)=C(N)Oc3cc(C)n(C)c(=O)c32)cc(OC)c1OC (stereo not drawn) |  | 
11 | 35 | Cc1cc2c(c(=O)n1C)C(c1cccc([N+](=O)[O-])c1)C(C#N)=C(N)O2 (stereo not drawn) |  | Activity (Jurkat [4]; Homo sapiens): inactive
12 |  | COc1cc2c(c(OC)c1OC)-c1ccc(OC)c(=O)cc1[C@@H](NC(C)=O)CC2 [COLCHICINE] |  | Activity (Jurkat [5]): 57.9%; Activity (Jurkat [6]): 19%; Activity (Jurkat [7]): 23.1%
13 | 3.5 | COc1cc(C2C(C#N)=C(N)Oc3cc(C)n(C)c(=O)c32)cc(Br)c1OC(C)=O (stereo not drawn) | 50 | 
14 | 18.3 | Cc1cc2c(c(=O)n1C)C(c1ccc(Cl)c(Cl)c1)C(C#N)=C(N)O2 (stereo not drawn) |  | Activity (Jurkat [4]; Homo sapiens): inactive

Reference: ChEMBL document CHEMBL1149527, “Antiproliferative and apoptosis inducing properties of pyrano[3,2-c]pyridones accessible by a one-step multicomponent synthesis” (Bioorg Med Chem Lett, 2007)
